{"source": "ChEMBL document CHEMBL5678815", "about": "(Clin Cancer Res, 2017)", "key": {"[1]": {"target": "Dual specificity tyrosine-phosphorylation-regulated kinase 1B (Homo sapiens) (UniProt Q9Y463)", "sequence (Q9Y463 whole entry, looked up)": "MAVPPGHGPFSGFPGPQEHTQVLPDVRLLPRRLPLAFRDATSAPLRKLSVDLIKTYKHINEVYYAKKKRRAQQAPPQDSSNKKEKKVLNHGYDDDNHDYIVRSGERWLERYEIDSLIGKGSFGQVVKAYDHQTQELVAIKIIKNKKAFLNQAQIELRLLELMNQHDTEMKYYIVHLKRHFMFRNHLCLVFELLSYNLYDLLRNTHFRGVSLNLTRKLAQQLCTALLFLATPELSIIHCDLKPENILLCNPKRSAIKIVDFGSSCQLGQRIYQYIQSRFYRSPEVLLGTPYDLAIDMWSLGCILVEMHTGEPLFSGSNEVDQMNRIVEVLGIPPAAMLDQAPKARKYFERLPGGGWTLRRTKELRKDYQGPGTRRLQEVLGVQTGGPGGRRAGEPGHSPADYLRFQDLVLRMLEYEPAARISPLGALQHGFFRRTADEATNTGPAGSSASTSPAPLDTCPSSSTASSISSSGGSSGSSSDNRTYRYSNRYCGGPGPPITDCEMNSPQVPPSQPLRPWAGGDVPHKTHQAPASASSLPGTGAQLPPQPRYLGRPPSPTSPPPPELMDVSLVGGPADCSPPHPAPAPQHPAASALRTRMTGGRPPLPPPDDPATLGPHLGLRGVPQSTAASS", "assay": "Inhibition of human DYRK1B assessed as remaining activity at 1 uM by ATP-competition binding assay relative to control", "in_short": "(§1)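 KINOMEscan ATP-site-dependent competition binding panel of 395 human kinases, with compound tested at 1 μM. Binding is reported as remaining signal relative to control.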"}, "[2]": {"target": "Death-associated protein kinase 2 (Homo sapiens) (UniProt Q9UIK4)", "assay": "Inhibition of human DAPK2 assessed as remaining activity at 1 uM by ATP-competition binding assay relative to control", "in_short": "as §1"}, "[3]": {"test_system": "Proto-oncogene tyrosine-protein kinase receptor Ret (Homo sapiens), P07949 [V804L]", "assay": "Inhibition of human RET V804L assessed as remaining activity at 1 uM by ATP-competition binding assay relative to control", "in_short": "(§2)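 KINOMEscan ATP-site-dependent competition binding assay across a 395-kinase human panel including mutants; compound tested at 1μM; binding expressed relative to control signal.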"}, "[4]": {"target": "Tyrosine-protein kinase Mer (Homo sapiens) (UniProt Q12866)", "assay": "Inhibition of human MERTK assessed as remaining activity at 1 uM by ATP-competition binding assay relative to control", "in_short": "(§3)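 Single-point profiling at 1μM in an ATP-site-dependent competition binding assay across a panel of 395 human kinases, including mutant forms. The read-out is kinase binding signal in the presence of test agent, expressed as inhibition relative to the control signal. This screen assessed noncovalent binding interactions.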"}, "[5]": {"assay": "Antileukemic activity against human CLL mononuclear cells xenografted NSG mouse assessed as reduction in spleen cells at 0.3 to 0.16 mg/ml preadministered with compound via drinking water and measured after 3 weeks by flow cytometry analysis relative to control", "assay_type": "functional, CLL mononuclear cell", "design": "scale not given: the % may be the effect or the level left", "details": "dose 0.3-0.16 mg/ml, at 0.16 to 0.3 mg/mL", "in_short": "(§4)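 Primary CLL patient mononuclear cells (1 × 10^8 per mouse) engrafted into NSG mice on day 0 after busulfan priming on day −1. Vehicle or drug was given in drinking water from day −1. Mice were killed 3 weeks after engraftment; spleens homogenized, filtered and RBC-lysed; whole blood collected. Six patients, 2–5 mice per patient; paired t-test per patient.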"}, "[6]": {"target": "Serine/threonine-protein kinase Chk2 (Homo sapiens) (UniProt O96017)", "assay": "Inhibition of human CHEK2 assessed as remaining activity at 1 uM by ATP-competition binding assay relative to control", "in_short": "as §1"}, "CLL mononuclear cell": {"test_system": "CLL mononuclear cell", "assay": "Antileukemic activity against human CLL mononuclear cells xenografted NSG mouse assessed as reduction in ki67 cells at 0.3 mg/ml preadministered with compound via drinking water and measured after 3 weeks by flow cytometry analysis", "assay_type": "functional, cell-based", "in_short": "as §4"}, "[7]": {"target": "Non-receptor tyrosine-protein kinase TNK1 (Homo sapiens) (UniProt Q13470)", "assay": "Inhibition of human TNK1 assessed as remaining activity at 1 uM by ATP-competition binding assay relative to control", "in_short": "(§5)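 Single-concentration (1 μM) screen in an ATP-site-dependent competition binding assay (KINOMEscan, outsourced) covering 395 human kinases, mutants included. Non-covalent binding was read as the remaining signal relative to the control signal.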"}, "[8]": {"target": "Ephrin type-A receptor 8 (Homo sapiens) (UniProt P29322)", "assay": "Inhibition of human EPHA8 assessed as remaining activity at 1 uM by ATP-competition binding assay relative to control", "in_short": "as §3"}, "[9]": {"target": "Tyrosine-protein kinase Yes (Homo sapiens) (UniProt P07947)", "sequence (P07947 2-543 limits assumed)": "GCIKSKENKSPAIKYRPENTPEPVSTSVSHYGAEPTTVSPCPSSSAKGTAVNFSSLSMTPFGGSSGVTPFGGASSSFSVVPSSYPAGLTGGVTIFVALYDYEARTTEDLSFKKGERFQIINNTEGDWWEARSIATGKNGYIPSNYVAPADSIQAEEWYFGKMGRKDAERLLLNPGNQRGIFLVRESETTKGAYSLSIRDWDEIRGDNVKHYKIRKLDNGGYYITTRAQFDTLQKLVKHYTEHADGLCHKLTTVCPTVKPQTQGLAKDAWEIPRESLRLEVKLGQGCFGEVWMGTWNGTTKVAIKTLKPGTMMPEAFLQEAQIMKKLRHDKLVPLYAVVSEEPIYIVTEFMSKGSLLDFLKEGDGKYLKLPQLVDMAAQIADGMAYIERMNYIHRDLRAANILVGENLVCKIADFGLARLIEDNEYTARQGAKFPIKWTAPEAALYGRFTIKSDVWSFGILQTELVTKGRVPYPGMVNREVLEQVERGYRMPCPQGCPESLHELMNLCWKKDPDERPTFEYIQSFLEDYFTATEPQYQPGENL", "assay": "Inhibition of human YES assessed as remaining activity at 1 uM by ATP-competition binding assay relative to control", "in_short": "as §5"}, "[10]": {"target": "Mitogen-activated protein kinase kinase kinase 20 (Homo sapiens) (UniProt Q9NYL2)", "assay": "Inhibition of human ZAK assessed as remaining activity at 1 uM by ATP-competition binding assay relative to control", "in_short": "as §5"}, "[11]": {"target": "Mitogen-activated protein kinase kinase kinase 11 (Homo sapiens) (UniProt Q16584)", "assay": "Inhibition of human MLK3 assessed as remaining activity at 1 uM by ATP-competition binding assay relative to control", "in_short": "as §3"}, "[12]": {"target": "Serine/threonine-protein kinase 26 (Homo sapiens) (UniProt Q9P289)", "sequence (Q9P289 2-416 limits assumed)": "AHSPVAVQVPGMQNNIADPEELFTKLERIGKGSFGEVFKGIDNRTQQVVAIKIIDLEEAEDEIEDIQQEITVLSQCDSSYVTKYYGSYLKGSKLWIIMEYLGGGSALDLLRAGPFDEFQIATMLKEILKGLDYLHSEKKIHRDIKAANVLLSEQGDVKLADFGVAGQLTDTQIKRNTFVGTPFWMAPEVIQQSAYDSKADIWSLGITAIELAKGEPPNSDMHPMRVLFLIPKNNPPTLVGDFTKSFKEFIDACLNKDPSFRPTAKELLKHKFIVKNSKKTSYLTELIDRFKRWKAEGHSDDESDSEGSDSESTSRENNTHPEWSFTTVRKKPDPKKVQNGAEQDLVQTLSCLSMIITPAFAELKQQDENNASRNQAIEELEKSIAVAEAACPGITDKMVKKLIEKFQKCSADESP", "assay": "Inhibition of human MST4 assessed as remaining activity at 1 uM by ATP-competition binding assay relative to control", "in_short": "as §3"}, "[13]": {"target": "Mast/stem cell growth factor receptor Kit (Homo sapiens) (UniProt P10721)", "sequence (P10721 whole entry)": "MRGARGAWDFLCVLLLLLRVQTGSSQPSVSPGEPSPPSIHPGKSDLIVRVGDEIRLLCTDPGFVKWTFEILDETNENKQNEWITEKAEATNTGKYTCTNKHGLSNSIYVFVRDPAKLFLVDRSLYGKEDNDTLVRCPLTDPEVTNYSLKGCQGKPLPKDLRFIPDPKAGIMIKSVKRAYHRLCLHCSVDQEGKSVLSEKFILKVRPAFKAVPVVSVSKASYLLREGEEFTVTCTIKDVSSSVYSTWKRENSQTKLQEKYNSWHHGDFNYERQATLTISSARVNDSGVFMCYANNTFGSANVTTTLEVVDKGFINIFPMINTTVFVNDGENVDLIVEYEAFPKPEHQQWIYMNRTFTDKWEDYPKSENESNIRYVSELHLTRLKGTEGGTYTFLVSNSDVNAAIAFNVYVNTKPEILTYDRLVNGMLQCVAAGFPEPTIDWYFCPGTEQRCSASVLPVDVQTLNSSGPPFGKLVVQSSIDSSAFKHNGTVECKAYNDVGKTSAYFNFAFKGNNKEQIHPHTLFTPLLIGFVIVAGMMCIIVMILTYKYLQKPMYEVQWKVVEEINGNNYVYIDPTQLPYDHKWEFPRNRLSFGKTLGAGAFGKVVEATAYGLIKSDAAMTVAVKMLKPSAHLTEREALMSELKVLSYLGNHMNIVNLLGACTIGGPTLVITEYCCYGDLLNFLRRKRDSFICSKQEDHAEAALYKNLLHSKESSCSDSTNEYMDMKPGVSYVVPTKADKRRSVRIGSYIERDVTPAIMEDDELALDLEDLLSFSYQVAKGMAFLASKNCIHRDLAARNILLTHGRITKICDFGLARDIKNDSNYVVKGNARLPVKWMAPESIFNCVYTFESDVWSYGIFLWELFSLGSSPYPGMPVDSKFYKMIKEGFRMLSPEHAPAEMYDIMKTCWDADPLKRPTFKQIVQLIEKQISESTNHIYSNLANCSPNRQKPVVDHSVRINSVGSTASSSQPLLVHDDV", "assay": "Inhibition of human KIT assessed as remaining activity at 1 uM by ATP-competition binding assay relative to control", "in_short": "as §3"}, "[14]": {"assay": "Antitumor activity against human CLL mononuclear cells xenografted NSG mouse assessed as inhibition in the phosphorylation of ERK at 0.3 mg/ml preadministered with compound via drinking water and measured after 3 weeks by flow cytometry analysis relative to control", "assay_type": "functional", "details": "CLL mononuclear cell, 504 h", "in_short": "as §4"}, "[15]": {"target": "RAC-alpha serine/threonine-protein kinase (Homo sapiens) (UniProt P31749)", "assay": "Inhibition of human AKT1 assessed as remaining activity at 1 uM by ATP-competition binding assay relative to control", "in_short": "as §1"}, "[16]": {"target": "Serine/threonine-protein kinase PLK4 (Homo sapiens) (UniProt O00444)", "sequence (O00444 whole entry)": "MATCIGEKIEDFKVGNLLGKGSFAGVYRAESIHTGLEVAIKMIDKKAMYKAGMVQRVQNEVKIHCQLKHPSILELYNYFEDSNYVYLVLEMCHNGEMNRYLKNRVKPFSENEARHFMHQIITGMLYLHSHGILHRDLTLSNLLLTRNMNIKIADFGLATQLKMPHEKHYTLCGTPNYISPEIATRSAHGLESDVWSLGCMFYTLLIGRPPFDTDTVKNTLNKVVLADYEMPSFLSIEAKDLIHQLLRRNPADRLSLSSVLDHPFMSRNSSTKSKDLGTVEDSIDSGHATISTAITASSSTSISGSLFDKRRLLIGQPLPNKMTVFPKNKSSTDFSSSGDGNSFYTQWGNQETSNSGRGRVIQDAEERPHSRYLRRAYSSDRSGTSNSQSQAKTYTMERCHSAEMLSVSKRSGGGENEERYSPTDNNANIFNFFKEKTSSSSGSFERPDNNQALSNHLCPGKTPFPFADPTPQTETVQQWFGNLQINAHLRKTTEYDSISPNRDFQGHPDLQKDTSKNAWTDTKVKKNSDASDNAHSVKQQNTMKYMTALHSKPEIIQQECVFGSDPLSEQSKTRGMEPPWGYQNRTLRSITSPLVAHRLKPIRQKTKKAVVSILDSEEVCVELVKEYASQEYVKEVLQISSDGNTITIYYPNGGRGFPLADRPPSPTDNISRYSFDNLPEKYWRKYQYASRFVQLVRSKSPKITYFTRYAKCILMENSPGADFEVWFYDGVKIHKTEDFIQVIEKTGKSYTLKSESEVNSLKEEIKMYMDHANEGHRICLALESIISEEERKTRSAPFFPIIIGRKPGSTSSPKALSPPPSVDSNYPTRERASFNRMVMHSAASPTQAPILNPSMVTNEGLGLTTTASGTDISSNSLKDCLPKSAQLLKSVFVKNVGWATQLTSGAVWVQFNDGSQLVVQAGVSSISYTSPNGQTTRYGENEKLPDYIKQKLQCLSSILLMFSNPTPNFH", "assay": "Inhibition of human PLK4 assessed as remaining activity at 1 uM by ATP-competition binding assay relative to control", "in_short": "as §5"}, "[17]": {"target": "Mitogen-activated protein kinase 14 (Homo sapiens) (UniProt Q16539)", "sequence (Q16539 whole entry)": "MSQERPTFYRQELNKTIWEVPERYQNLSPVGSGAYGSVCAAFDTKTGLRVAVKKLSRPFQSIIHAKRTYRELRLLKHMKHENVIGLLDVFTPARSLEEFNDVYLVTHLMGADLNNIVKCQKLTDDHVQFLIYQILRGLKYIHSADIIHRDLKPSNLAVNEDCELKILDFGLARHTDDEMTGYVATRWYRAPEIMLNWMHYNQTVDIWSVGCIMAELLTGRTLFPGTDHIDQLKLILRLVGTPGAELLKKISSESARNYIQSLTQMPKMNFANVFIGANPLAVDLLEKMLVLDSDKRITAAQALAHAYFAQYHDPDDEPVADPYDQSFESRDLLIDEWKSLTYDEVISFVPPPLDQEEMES", "assay": "Inhibition of human P38alpha assessed as remaining activity at 1 uM by ATP-competition binding assay relative to control", "in_short": "as §3"}, "[18]": {"target": "Serine/threonine-protein kinase 35 (Homo sapiens) (UniProt Q8TDR2)", "assay": "Inhibition of human STK35 assessed as remaining activity at 1 uM by ATP-competition binding assay relative to control", "in_short": "as §5"}, "[19]": {"target": "Ephrin type-A receptor 1 (Homo sapiens) (UniProt P21709)", "assay": "Inhibition of human EPHA1 assessed as remaining activity at 1 uM by ATP-competition binding assay relative to control", "in_short": "as §1"}, "[20]": {"target": "Dual specificity protein kinase CLK2 (Homo sapiens) (UniProt P49760)", "sequence (P49760 whole entry, looked up)": "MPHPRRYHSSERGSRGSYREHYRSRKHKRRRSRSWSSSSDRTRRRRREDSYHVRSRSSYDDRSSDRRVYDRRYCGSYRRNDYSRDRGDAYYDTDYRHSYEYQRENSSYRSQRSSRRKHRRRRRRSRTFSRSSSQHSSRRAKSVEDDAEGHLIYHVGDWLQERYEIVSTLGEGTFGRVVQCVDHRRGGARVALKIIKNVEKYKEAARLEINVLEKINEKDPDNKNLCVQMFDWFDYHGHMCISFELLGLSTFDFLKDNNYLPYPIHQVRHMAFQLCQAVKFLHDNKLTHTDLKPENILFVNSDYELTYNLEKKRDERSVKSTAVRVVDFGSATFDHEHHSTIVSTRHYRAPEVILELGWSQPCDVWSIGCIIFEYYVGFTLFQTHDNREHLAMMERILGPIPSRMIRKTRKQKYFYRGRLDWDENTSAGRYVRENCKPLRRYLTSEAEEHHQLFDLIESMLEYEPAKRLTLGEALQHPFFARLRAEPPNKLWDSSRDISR", "assay": "Inhibition of human CLK2 assessed as remaining activity at 1 uM by ATP-competition binding assay relative to control", "in_short": "as §1"}, "[21]": {"target": "Epidermal growth factor receptor (Homo sapiens) (UniProt P00533)", "assay": "Inhibition of human EGFR assessed as remaining activity at 1 uM by ATP-competition binding assay relative to control", "in_short": "as §1"}, "[22]": {"test_system": "Hepatocyte growth factor receptor (Homo sapiens), P08581 [M1250T]", "assay": "Inhibition of human MET M1250T mutant assessed as remaining activity at 1 uM by ATP-competition binding assay relative to control", "in_short": "as §3"}, "[23]": {"test_system": "Epidermal growth factor receptor (Homo sapiens), P00533 [L858R,T790M]", "assay": "Inhibition of human EGFR L858R/T790M mutant assessed as remaining activity at 1 uM by ATP-competition binding assay relative to control", "in_short": "as §2"}, "[24]": {"target": "Ephrin type-B receptor 2 (Homo sapiens) (UniProt P29323)", "assay": "Inhibition of human EPHB2 assessed as remaining activity at 1 uM by ATP-competition binding assay relative to control", "in_short": "as §3"}, "[25]": {"target": "Tyrosine-protein kinase BTK (Homo sapiens) (UniProt Q06187)", "sequence (Q06187 whole entry)": "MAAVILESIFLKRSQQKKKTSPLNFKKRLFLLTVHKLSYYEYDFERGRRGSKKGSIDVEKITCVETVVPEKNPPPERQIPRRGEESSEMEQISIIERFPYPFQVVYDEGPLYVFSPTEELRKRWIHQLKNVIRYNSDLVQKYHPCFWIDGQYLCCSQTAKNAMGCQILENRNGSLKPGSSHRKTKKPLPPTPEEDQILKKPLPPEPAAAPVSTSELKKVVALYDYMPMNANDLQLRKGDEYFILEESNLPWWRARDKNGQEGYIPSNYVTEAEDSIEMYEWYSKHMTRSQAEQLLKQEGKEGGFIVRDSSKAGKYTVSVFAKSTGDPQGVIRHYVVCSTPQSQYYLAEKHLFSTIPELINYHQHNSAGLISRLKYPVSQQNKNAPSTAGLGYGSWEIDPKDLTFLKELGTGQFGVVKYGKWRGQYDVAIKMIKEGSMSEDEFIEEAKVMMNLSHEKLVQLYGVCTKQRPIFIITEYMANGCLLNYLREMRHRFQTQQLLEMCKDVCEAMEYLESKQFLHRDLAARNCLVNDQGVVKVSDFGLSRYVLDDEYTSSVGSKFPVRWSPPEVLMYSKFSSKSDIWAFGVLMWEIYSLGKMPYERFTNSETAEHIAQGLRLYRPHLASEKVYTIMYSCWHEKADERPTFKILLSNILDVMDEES", "details": "dose < 100.0 nM"}, "[26]": {"test_system": "Epidermal growth factor receptor (Homo sapiens), P00533 [UNDEFINED MUTATION]", "assay": "Inhibition of human EGFR L747-E749del/A750P mutant assessed as remaining activity at 1 uM by ATP-competition binding assay relative to control", "in_short": "as §2"}}, "note": "Activity calls are given as the source filed them. The rule behind the calls is not given here."}
{"smiles": "CC#CC(=O)N1CCC[C@H]1c1nc(-c2ccc(C(=O)Nc3ccccn3)cc2)c2c(N)nccn12", "note": "[ACALABRUTINIB]", "values": [{"measurement": "Activity", "setting": "[1]", "result": 93, "unit": "%"}, {"measurement": "Activity", "setting": "[2]", "result": 80, "unit": "%"}, {"measurement": "Activity", "setting": "[3]", "result": 93, "unit": "%"}, {"measurement": "Activity", "setting": "[4]", "result": 77, "unit": "%"}, {"measurement": "Activity", "setting": "[5]", "result": 33, "unit": "%"}, {"measurement": "Activity", "setting": "[6]", "result": 94, "unit": "%"}, {"measurement": "Activity", "setting": "CLL mononuclear cell", "result": "Active"}, {"measurement": "Activity", "setting": "[7]", "result": 90, "unit": "%"}, {"measurement": "Activity", "setting": "[8]", "result": 91, "unit": "%"}, {"measurement": "Activity", "setting": "[9]", "result": 83, "unit": "%"}, {"measurement": "Activity", "setting": "[10]", "result": 84, "unit": "%"}, {"measurement": "Activity", "setting": "[11]", "result": 94, "unit": "%"}, {"measurement": "Activity", "setting": "[12]", "result": 91, "unit": "%"}, {"measurement": "Activity", "setting": "[13]", "result": 84, "unit": "%"}, {"measurement": "inhibition in vivo at 300 µg/mL", "setting": "[14]", "result": 79, "unit": "%"}, {"measurement": "Activity", "setting": "[15]", "result": 93, "unit": "%"}, {"measurement": "Activity", "setting": "[16]", "result": 80, "unit": "%"}, {"measurement": "Activity", "setting": "[17]", "result": 84, "unit": "%"}, {"measurement": "Activity", "setting": "[18]", "result": 100, "unit": "%"}, {"measurement": "Activity", "setting": "[19]", "result": 76, "unit": "%"}, {"measurement": "Activity", "setting": "[20]", "result": 94, "unit": "%"}, {"measurement": "Activity", "setting": "[21]", "result": 75, "unit": "%"}, {"measurement": "Activity", "setting": "[22]", "result": 90, "unit": "%"}, {"measurement": "Activity", "setting": "[23]", "result": 94, "unit": "%"}, {"measurement": "Activity", "setting": "[24]", "result": 69, "unit": "%"}, {"measurement": "inhibition", "setting": "[25]", "result": "Active"}, {"measurement": "Activity", "setting": "[26]", "result": 87, "unit": "%"}]}
